# Screens deposited in PubChem BioAssay by several laboratories.
# Most compounds without a hit are left out; they make up all but 5.6% or so of the library.
# NR3A LBD binder: modulates the human NR3A ligand-binding domain; NR3A LBD differential scanning fluorimetry, Tm shift; 0% = protein alone, 100% = glycine-bound protein; Tm shift relative to glycine control, % at 25 µM; actives 2.5% (n = 340,000);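 active = melting temperature shift of at least 10% of the positive control shift, at one fixed dose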
# CHOP UPR activ: activators of apoptotic arm of unfolded protein response (CHOP). activation, % at 10 µM. CHO-CHOP luciferase reporter, UPR activation, luminescence; percent of tunicamycin response over DMSO baseline. actives 0.34% (n = 330,000);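 active = at 10 µM dose, activation of 40% or more, normalized to positive control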;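 note: 100% = tunicamycin at 10 µg/mL and 0% = DMSO alone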
#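 Evaluation: % reporter activation, DMSO baseline versus tunicamycin full activation; System: CHO-CHOP luciferase reporter cell line; Input: 500 cells/well; Incubation: 6 h compound treatment, 37 °C; Measured by: Steady-Glo luciferase luminescence; Dosing: one dose, 10 µM in 0.5% DMSO; Buffer or medium: F12 medium, 10% FBS; Benchmarks: positive tunicamycin 10 µg/mL, negative DMSO alone.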
# CHOP inh: CHOP inhibition in unfolded protein response; CHO-K1 CHOP-promoter luciferase, tunicamycin-induced, 15-18 h; inhibition, % at 10 µM; actives 3.8% (n = 220,000); AID 2732;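 active = compounds that reduced the stress-induced luciferase reporter signal by more than about 70% of percent inhibition, limit read from the data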;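 note: 0% = tunicamycin plus vehicle and 100% = wells without tunicamycin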
# MPTP block: permeability transition pore inhibition. actives 1.4% (n = 360,000). AID 602449. isolated mouse mitochondria, Ca2+ swelling absorbance, 30 min. inhibition, % at 10 µM;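 active = inhibition of 50% or more, scaled per plate between neutral and stimulator controls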;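 note: 0% = DMSO wells given calcium and 100% = 1 mM EGTA wells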
# UPR XBP1 act: activators of adaptive arm of unfolded protein response (XBP1); actives 0.33% (n = 330,000); activation, % at 20 µM; CHO-XBP1 luciferase reporter, IRE1-XBP1 UPR activation, luminescence; percent of tunicamycin response, DMSO as zero;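 active = versus positive control, 20 µM dose yields 30% or more activation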;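 note: 100% = tunicamycin at 10 µg/mL and 0% = DMSO only wells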
#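 Material: CHO-XBP1 cells stably carrying IRE1-XBP1-driven luciferase reporter | Medium: F12 with 10% serum | Compound dosing: 20 µM single concentration, DMSO 1% | Incubation: Overnight seeding at 37 °C, 6 h compound treatment at 37 °C | Detection: Steady-Glo luminescence read | Read-out basis: % activation of reporter signal versus tunicamycin and DMSO controls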
# aDG glyco act: increases alpha dystroglycan glycosylation. Pro5-aDG cells, alpha-DG glycosylation AlphaScreen (IIH6); 0% Pro5, 100% B10-LARGE cell signal. actives 0.22% (n = 360,000). AID 624168. activation, % at 10 µM;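 active = activation of at least 8% versus controls, or a plate z-score of at least 8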;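 note: Pro5 are CHO cells carrying HIG-tagged alpha-DG that lacks glycosylation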
# Active calls of the source: *; . = no result shown.
SMILES,NR3A LBD binder,CHOP UPR activ,CHOP inh,MPTP block,UPR XBP1 act,aDG glyco act
CCc1nc(SCc2ccc(Br)cc2)n[nH]1,-1,6,.,0,3,0
COc1cc(/C=N/Nc2snc(SC)c2C#N)ccc1O,20*,9,-97,2,12,0
CS(=O)(=O)N(CC(=O)N1CCN(Cc2ccccc2)CC1)c1cccc(F)c1,-3,0,.,0,2,0
O=C(COC(=O)/C=C/c1ccc(Cl)cc1)NCCC1=CCCCC1,0,3,78*,9,-2,0
CCN(C(=O)c1cc2c(=O)[nH]c3ccc(C)cc3c2s1)c1ccc(F)cc1,-1,-1,-8,2,6,0
Cc1nc(SC2CC(=O)N(c3cc(Cl)cc(Cl)c3)C2=O)nc2c1CCCC2 (stereo not given),-12,-1,95*,2,0,0
Cc1ccccc1S(=O)(=O)N(C)C[C@@H]1OCc2cnnn2CCCC(=O)N([C@@H](C)CO)C[C@H]1C,.,.,.,-2,.,0
N#Cc1c(N)n(CCc2ccc(F)cc2)c2nc3ccccc3nc12,-3,3,71*,3,-5,1
CCc1ccc(S(=O)(=O)Nc2ccc(O)c3c(=O)cc(-c4ccccc4Cl)oc23)cc1,3,1,66,3,-1,0
O=C(N/N=C/c1ccc(OCc2ccccc2)cc1)c1cccs1,21*,4,66,0,4,0
NS(=O)(=O)c1ccc(NC(=O)CSc2nnc(Cc3cccs3)n2-c2ccccc2)cc1,10*,-1,9,-1,-2,0
COc1cc(C(=O)NCC(c2cccs2)N2CCOCC2)ccc1OCc1ccc(Cl)cc1 (stereo not given),.,.,.,-1,.,0
Cc1ccccc1COc1cccc(/C=N/NC(=O)c2nnn(-c3nonc3N)c2C)c1,-2,8,.,0,4,-1
CCn1cc(C(=O)OCC(=O)OC2CC(C)CCC2C(C)C)c(=O)c2ccc(C)nc21 (stereo not given),3,0,89*,4,1,0
Cc1ccc(NC(=O)CCC(=O)OCC(=O)c2ccc(-c3ccccc3)cc2)cc1,-5,-2,85*,-2,-2,0
Cc1cccc(C)c1NC(=O)Nc1nnc([C@@H]2C[C@H](O)[C@@H](CO)O2)s1,.,.,.,0,.,0
CC1(C)C=Cc2c(ccc3c2OC[C@H](c2ccc(O)cc2O)C3)O1,19*,9,.,1,3,0
CNc1c2cccc(C)c2nc2c(C(=O)NCCN(C)C)cccc12,-2,.,.,-1,.,0
Cc1cccc(NC(=O)CSc2nnc(NC(=O)c3ccc(S(=O)(=O)N4CCOCC4)cc3)s2)c1C,.,3,3,.,-1,.
COc1cccc(NC(=S)N2CCN(S(=O)(=O)c3ccc(F)cc3)CC2)c1,0,1,.,1,-3,0
O=S(=O)(c1cccc(-c2nc3n(n2)Cc2ccccc2-3)c1)N1CCCC1,13*,1,-22,0,-1,0
CC(C)c1ccc(C(=O)NN2C(=O)C3CCCCC3C2=O)cc1 (stereo not given),25*,3,-38,1,0,0
COc1cccc2sc(Nc3nc(-c4cc5ccccc5oc4=O)cs3)nc12,20*,.,-4,2,.,0
O=C(CSc1nc2scc(-c3ccco3)c2c(=O)n1-c1ccccc1)NCC1CCCO1 (stereo not given),4,4,100*,11,-1,0
Cc1cc(NC(=O)COC(=O)C(Nc2ccc(C(F)(F)F)cc2Cl)C(C)C)no1 (stereo not given),6,0,102*,12,8,0
SMILES,NR3A LBD binder,CHOP UPR activ,CHOP inh,MPTP block,UPR XBP1 act,aDG glyco act
COc1cc(OC)cc(C(=O)Nc2ccccc2C(=O)NC2CC2)c1,3,-2,.,-3,0,0
O=C(Nc1ccc(NC(=O)c2ccccc2F)cc1)c1cccs1,22*,3,.,-1,8,1
O=C(COC(=O)CNS(=O)(=O)c1ccc(Br)cc1Cl)NC1CCCC1,18*,0,.,-1,-4,0
CC(C)=C1C2CCC1C1C(=O)N(NC(=O)COc3ccc(C(C)(C)C)cc3)C(=O)C21 (stereo not given),-2,2,92*,1,0,0
O=C1/C(=C/c2ccccc2)NC(=S)N1C(c1ccccc1)c1ccccc1,-8,-2,89*,1,-1,0
CCOc1ccc(-c2c(C(=O)N/N=C/c3cccnc3)nnn2-c2nonc2N)cc1,2,-1,.,0,-1,0
O=C(c1ccco1)N1CCN(Cc2nnc(-c3cccc(Cl)c3)o2)CC1,-2,-1,.,1,6,0
O=[N+]([O-])c1cccc2ccc(/C=C/c3ccc(Cl)cc3)nc12,21*,9,16,-14,2,-1
CN(C)C(CNc1ccc(S(C)(=O)=O)cc1[N+](=O)[O-])c1ccccc1 (stereo not given),2,4,.,0,-2,0
C[C@@H]1CN([C@@H](C)CO)C(=O)CCCn2nncc2CO[C@H]1CN(C)C(=O)c1ccc2ccn(C)c2c1,.,.,.,0,.,0
CCOc1ccc(C(=O)Nc2ccc(NC(=O)c3ccccc3)cc2)cc1Br,29*,-1,.,1,-1,0
COc1ccccc1NS(=O)(=O)c1cc(NC(=O)Nc2cccc(C)c2)ccc1N1CCCCC1,24*,8,47,43,-1,0
CN(C)CC(O)CN1C(=O)N(CN2C(=O)N(CC(O)CN(C)C)C(=O)C2(C)C)C(C)(C)C1=O (stereo not given),0,2,6,-2,-4,0
CC(=O)c1cccc(NC(=O)CSCc2ccccc2)c1,-2,1,-25,2,-2,0
CCC(C)NC(=O)Cn1c(=O)n(-c2ccccc2)c(=O)c2ccc(C(=O)NCc3ccco3)cc21 (stereo not given),-1,1,5,1,-2,0
COc1cc(OC)cc(C(=O)NCC(=O)OCC(=O)c2cc(C)n(Cc3ccco3)c2C)c1,19*,0,30,4,-1,0
CCCCOCCCNC(=O)Cc1cccs1,11*,1,-3,0,0,0
CSc1nc(C)c2c(c1C#N)CCCC2,1,-2,92*,4,0,0
S=C(Nc1ccc(-c2nc3ccccc3[nH]2)cc1)Nc1cccnc1,37*,6,.,-2,5,0
CCC1CO/C(=C(\C(Cl)=C(Cl)Cl)[N+](=O)[O-])N1 (stereo not given),0,1,79*,-1,-1,0
N#CC(C(=O)Nc1ccccc1)=C1Nc2ccccc2N1,0,3,33,-1,1,0
